Experimental data from ChEMBL document CHEMBL1134363 (J Med Chem, 2001).

How the values were obtained:
[1] = target: T1, Alpha-2A adrenergic receptor (Homo sapiens, UniProt P08913); assay: Binding affinity for human alpha-2 adrenergic receptor expressed in CHO cell; assay type: cell-based
T1 sequence (P08913 whole entry): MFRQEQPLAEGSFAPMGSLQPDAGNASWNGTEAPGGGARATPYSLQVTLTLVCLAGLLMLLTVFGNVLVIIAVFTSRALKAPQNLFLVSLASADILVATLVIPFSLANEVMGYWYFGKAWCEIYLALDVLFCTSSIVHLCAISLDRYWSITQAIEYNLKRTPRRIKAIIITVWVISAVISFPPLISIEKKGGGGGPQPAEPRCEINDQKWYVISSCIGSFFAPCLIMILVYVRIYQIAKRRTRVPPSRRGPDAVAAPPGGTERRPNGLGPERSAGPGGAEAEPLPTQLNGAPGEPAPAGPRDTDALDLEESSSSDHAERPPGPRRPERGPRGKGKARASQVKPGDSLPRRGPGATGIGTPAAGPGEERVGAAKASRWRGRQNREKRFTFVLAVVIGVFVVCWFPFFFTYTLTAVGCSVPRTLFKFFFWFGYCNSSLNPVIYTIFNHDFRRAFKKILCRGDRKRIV

[2] = target: Sodium-dependent serotonin transporter (Rattus norvegicus, UniProt P31652); assay: In vitro binding affinity was determined against serotonin reuptake site of rat in presence of [3H]paroxetine radioligand
[3] = target: T2, Adrenergic receptor alpha-1 (Rattus norvegicus, UniProt P15823+P23944+P43140); assay: In vitro binding affinity against alpha-1 adrenergic receptor of rat in presence of [3H]-prazosin radioligand; assay type: protein assay
T2 sequence (P15823 whole entry): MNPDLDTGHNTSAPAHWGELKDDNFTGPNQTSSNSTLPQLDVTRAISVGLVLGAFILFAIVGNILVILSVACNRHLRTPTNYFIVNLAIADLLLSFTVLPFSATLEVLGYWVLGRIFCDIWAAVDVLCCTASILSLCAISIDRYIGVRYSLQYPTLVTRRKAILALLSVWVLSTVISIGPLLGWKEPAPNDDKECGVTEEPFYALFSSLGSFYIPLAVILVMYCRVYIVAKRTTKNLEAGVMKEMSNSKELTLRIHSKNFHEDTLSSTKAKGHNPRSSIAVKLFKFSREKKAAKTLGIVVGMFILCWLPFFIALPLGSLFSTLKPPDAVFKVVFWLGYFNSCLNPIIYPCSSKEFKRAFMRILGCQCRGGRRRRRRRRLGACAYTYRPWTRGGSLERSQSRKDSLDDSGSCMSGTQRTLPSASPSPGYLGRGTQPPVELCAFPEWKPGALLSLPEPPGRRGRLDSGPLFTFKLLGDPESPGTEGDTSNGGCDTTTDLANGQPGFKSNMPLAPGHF
T2 sequence (P23944 whole entry): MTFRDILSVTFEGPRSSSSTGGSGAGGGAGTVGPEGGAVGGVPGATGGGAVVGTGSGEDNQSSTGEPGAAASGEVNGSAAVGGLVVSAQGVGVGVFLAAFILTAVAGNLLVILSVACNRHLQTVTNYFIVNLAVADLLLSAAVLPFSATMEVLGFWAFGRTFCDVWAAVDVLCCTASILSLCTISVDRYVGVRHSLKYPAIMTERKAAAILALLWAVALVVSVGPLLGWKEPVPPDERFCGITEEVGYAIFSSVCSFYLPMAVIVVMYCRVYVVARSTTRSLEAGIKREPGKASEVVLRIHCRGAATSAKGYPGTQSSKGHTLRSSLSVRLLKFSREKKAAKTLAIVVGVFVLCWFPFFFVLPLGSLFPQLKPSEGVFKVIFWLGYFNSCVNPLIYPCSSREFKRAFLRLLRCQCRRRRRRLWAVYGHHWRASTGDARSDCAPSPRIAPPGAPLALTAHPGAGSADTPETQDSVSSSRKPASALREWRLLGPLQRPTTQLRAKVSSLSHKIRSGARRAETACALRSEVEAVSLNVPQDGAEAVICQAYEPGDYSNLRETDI
T2 sequence (P43140 whole entry): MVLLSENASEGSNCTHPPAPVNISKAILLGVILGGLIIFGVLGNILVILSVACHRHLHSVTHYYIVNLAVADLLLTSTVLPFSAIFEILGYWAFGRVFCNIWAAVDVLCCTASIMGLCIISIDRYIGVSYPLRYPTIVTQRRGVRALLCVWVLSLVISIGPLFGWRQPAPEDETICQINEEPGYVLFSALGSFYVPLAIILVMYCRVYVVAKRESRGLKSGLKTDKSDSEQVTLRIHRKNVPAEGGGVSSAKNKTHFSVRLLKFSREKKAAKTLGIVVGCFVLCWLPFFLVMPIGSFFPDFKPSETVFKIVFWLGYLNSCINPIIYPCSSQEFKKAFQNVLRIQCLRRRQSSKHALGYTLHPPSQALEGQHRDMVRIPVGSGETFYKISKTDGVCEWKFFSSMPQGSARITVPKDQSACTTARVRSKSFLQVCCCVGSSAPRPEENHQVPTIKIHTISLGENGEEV

[4] = target: T3, Adrenergic receptor alpha-2 (Rattus norvegicus, UniProt P22086+P19328+P22909); assay: In vitro binding affinity against alpha-2 adrenergic receptor of rat in presence of [3H]-RX 821002 radioligand; assay type: protein assay
T3 sequence (P22086 whole entry): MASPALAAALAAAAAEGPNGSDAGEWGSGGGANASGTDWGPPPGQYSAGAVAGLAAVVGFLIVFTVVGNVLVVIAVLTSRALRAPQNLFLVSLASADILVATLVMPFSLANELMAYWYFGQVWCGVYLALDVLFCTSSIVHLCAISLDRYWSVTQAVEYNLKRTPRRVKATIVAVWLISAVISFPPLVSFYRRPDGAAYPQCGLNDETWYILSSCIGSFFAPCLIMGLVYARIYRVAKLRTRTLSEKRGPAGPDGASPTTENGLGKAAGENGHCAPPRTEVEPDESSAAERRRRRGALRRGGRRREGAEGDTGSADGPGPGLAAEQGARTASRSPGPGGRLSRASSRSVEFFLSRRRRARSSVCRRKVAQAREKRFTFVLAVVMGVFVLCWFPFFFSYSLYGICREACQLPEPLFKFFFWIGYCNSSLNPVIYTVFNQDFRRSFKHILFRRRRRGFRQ
T3 sequence (P19328 whole entry): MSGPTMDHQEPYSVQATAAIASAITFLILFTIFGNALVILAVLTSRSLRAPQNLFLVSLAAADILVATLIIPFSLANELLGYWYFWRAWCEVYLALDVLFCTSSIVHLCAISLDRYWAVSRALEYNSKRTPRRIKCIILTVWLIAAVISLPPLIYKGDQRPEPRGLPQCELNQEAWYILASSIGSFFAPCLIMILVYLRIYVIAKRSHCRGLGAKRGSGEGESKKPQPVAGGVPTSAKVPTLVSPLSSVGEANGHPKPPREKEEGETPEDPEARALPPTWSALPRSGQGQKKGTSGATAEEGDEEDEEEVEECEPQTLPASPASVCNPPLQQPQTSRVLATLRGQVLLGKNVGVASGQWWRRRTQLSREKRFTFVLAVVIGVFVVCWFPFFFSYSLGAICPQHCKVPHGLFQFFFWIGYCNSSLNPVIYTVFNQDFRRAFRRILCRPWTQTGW
T3 sequence (P22909 whole entry): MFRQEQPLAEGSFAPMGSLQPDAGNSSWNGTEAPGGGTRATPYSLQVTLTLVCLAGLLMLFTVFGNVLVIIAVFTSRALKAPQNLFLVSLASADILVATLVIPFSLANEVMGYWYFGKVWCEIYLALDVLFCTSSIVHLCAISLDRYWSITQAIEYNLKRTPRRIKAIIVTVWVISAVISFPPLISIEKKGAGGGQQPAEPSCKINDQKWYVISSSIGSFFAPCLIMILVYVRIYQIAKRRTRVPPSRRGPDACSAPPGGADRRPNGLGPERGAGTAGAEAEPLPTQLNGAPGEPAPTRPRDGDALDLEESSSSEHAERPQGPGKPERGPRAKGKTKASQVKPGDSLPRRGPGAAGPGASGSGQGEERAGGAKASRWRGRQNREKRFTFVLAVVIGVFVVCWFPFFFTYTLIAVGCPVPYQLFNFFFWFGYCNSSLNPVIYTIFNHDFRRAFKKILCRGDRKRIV

[5] = target: T4, Alpha-2A adrenergic receptor (Homo sapiens) (UniProt P08913); assay: Antagonistic activity as [35S]GTP gamma-S binding at alpha-2a adrenergic receptor expressed in CHO cells; assay type: functional, cell-based
T4 sequence (whole entry): T1 sequence (P08913 whole entry)
Method in brief: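 Membranes (40 μg/mL) from CHO cells stably expressing human α2A receptor, preincubated 30 min at room temperature with drug in 20 mM HEPES pH 7.4, 100 mM NaCl, 3 μM GDP, 3 mM MgCl2; 0.2 nM [35S]GTPγS added, 60 min room temperature, NA 10 μM as agonist. Nonspecific: 10 μM GTPγS. Filtration, scintillation counting; pKB from IC50 corrected for agonist concentration/EC50.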

[6] = target: Norepinephrine transporter (Rattus norvegicus, UniProt Q9WTR4); assay: In vitro binding affinity was determined against NA (noradrenaline) reuptake site of rat in presence of [3H]nisoxetine radioligand
Norepinephrine transporter, sequence (Q9WTR4 whole entry): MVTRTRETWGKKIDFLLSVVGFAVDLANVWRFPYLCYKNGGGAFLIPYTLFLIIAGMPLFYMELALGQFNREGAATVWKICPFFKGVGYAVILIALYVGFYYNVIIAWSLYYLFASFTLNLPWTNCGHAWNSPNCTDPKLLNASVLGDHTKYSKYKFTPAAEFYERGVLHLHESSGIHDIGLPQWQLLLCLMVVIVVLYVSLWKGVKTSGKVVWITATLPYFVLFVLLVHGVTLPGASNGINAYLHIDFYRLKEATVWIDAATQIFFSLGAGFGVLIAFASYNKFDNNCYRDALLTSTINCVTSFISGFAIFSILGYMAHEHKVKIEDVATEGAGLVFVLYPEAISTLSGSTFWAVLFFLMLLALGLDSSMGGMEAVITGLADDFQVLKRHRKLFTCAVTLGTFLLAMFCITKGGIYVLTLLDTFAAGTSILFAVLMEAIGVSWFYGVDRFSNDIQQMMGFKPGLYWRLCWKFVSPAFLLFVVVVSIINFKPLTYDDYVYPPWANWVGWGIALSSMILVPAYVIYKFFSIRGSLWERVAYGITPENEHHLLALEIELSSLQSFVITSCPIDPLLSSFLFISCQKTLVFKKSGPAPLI

Sodium-dependent serotonin transporter, sequence (P31652 whole entry): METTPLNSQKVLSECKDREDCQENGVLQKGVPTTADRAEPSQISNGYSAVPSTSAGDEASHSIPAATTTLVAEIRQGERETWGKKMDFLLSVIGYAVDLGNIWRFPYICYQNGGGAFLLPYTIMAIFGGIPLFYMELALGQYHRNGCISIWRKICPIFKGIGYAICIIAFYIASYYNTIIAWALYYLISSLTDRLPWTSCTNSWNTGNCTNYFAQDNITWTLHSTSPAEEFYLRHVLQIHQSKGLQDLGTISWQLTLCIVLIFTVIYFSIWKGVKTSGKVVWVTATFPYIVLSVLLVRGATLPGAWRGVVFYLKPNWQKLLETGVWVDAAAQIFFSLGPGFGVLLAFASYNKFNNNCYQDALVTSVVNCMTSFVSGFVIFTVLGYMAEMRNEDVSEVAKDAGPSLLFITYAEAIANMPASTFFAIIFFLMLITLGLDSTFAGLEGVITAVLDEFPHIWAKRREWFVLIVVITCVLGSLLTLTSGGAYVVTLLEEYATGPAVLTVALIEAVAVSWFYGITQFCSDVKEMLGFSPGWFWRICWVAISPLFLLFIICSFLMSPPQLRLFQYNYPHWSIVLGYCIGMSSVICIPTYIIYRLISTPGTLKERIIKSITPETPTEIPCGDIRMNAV

Structure (SMILES)	Ki [1]	Ki [2]	Log Ki [3]	Log Ki [4]	pKB [5]	Ki [6]
C1=NCC(CC2Cc3ccccc3C2)N1 (centres undefined)	3.98 nM	63.1 nM	-6.3	-8.7	8.1	39.8 nM
C1=NCC(Cc2cc3ccccc3o2)N1 (centres undefined)	20 nM	1000 nM	-5.6	-7.9	6.9	63.1 nM
CCC1(c2cnc[nH]2)Cc2ccccc2C1 [ATIPAMEZOLE]	3.16 nM	> 3160 nM				> 10000 nM
C1=NC[C@@H](C2C[C@@]23CCc2ccccc2C3)N1 (some centres undefined)	3.16 nM	2 nM	-6.3	-8.2	8.2	100 nM
Fc1cccc2c1C=C(CC1CN=CN1)CC2 (centres undefined)	39.8 nM	79.4 nM	-6.3	-7.4	6.8	126 nM
C1=NC[C@]2(CC[C@@H]3Cc4ccccc4C[C@H]3C2)N1 (relative stereo)	1.26 nM	15.8 nM	-6.1	-8	8.2	200 nM
C1=NC[C@H](C[C@]23CCc4ccccc4C2C3)N1 (some centres undefined)	63.1 nM	50.1 nM	-5.9	-7.3	6.8	794 nM
C1=NCC(CC2=Cc3ccccc3CC2)N1 (centres undefined)	100 nM	39.8 nM	-6.4	-7	6.6	50.1 nM
Clc1cccc2c1C=C(CC1CN=CN1)CC2 (centres undefined)	31.6 nM	20 nM	-6.4	-7.6	7.6	50.1 nM
Fc1ccc2c(c1)C=C(CC1CN=CN1)CC2 (centres undefined)	158 nM	1.58 nM	-6.6	-6.7	6.7	50.1 nM
Clc1cccc2ccc(CC3CN=CN3)cc12 (centres undefined)	25.1 nM	31.6 nM	-6.4	-7.5	7.5	20 nM
CCC1(c2c[nH]cn2)Cc2ccccc2C1 [ATIPAMEZOLE]			-5.7		8.9	
CN[C@H](CC(C)C)C(=O)N[C@H]1C(=O)N[C@@H](CC(N)=O)C(=O)N[C@H]2C(=O)N[C@H]3C(=O)N[C@H](C(=O)N[C@H](C(=O)O)c4cc(O)cc(O)c4-c4cc3ccc4O)[C@H](O)c3ccc(c(Cl)c3)Oc3cc2cc(c3O[C@@H]2O[C@H](CO)[C@@H](O)[C@H](O)[C@H]2O[C@H]2C[C@](C)(N)[C@H](O)[C@H](C)O2)Oc2ccc(cc2Cl)[C@H]1O [VANCOMYCIN]		50.1 nM	-6	-6.9	6.7	15.8 nM
C1=NCC(CC2=Cc3ccccc3C2)N1 (centres undefined)		79.4 nM	-5.9	-7.8		31.6 nM
CNCCC(Oc1ccc(C(F)(F)F)cc1)c1ccccc1 (centres undefined)					7.4	
C[C@@]1(C[C@@H]2CN=CN2)CCc2ccccc2C1		10 nM	-6	-7.1		200 nM
